For orientation: inhibition means the share of the control response that was lost under treatment.

SMILES strings stand for the structures.

The target in experiment [1] is Cyclin-dependent kinase-like 1 (Homo sapiens) (UniProt Q00532). In words: Inhibition of human recombinant CDKL1 at 40 nM in presence of ATP by radiometric assay relative to control.
Experiment [2] has as its target T1, Myosin-IIIb (Homo sapiens) (UniProt Q8WXR4).
T1 sequence (whole entry): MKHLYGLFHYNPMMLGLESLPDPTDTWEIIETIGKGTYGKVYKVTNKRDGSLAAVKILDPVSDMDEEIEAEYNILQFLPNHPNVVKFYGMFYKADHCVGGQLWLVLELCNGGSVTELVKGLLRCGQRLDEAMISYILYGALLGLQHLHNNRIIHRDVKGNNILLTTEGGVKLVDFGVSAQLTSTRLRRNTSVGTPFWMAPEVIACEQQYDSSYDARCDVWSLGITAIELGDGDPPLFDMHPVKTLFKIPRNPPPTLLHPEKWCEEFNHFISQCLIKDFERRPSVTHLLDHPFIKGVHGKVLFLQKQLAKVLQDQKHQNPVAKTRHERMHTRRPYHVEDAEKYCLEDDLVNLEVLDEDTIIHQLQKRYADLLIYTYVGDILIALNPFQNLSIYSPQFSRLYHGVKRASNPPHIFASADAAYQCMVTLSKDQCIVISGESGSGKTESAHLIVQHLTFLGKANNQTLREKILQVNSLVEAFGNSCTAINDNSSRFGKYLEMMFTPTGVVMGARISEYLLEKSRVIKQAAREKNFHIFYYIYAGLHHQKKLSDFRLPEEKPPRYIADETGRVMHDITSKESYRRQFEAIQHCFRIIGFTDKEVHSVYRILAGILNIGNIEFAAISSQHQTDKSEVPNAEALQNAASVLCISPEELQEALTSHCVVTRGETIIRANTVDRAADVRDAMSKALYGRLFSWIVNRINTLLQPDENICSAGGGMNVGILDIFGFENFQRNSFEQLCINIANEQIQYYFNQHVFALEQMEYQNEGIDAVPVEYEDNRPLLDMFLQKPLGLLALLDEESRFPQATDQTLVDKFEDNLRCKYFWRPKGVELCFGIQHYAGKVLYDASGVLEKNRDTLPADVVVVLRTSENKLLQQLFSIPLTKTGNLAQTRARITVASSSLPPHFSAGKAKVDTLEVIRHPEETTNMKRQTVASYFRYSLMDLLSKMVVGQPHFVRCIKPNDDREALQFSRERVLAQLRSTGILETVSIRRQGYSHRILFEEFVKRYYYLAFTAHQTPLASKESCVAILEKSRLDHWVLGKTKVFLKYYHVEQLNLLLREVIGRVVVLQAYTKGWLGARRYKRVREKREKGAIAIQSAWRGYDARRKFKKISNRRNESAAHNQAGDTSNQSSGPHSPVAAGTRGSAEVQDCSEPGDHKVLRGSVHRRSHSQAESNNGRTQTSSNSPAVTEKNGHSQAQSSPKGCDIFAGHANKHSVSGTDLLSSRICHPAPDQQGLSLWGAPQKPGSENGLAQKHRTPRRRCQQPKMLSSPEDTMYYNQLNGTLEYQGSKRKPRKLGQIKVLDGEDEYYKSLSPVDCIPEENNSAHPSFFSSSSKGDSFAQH
As to the kind of experiment: Inhibition of human recombinant MYO3B at 40 nM related to control ULK1.

Experiment [3] concerns the target Activin receptor type-1-like (Homo sapiens) (UniProt P37023). As to the kind of experiment: Inhibition of human recombinant ALK1 at 500 nM in presence of ATP by radiometric assay relative to control. The essentials:
(§1)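 Panel of 327 recombinant human kinases, each assayed in vitro by radiometric activity assay in duplicate at a single inhibitor concentration per compound, chosen with reference to its ULK1 inhibition. Activity remaining was expressed as percent of vehicle control, and percent inhibition was calculated as 100 minus percent activity remaining.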

Experiment [4] addresses T2, Testis-specific serine/threonine-protein kinase 1 (Homo sapiens) (UniProt Q9BXA7).
T2 sequence (whole entry): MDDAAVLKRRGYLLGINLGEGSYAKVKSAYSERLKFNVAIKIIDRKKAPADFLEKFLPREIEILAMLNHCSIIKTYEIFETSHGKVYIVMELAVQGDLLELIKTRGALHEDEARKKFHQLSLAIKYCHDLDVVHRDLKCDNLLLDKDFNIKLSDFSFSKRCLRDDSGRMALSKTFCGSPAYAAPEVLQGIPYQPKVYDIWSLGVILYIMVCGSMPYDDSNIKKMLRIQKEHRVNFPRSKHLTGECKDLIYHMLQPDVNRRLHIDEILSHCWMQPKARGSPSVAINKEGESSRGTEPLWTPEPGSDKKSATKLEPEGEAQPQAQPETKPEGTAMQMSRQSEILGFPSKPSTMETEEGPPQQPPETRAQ
As to the kind of experiment: Inhibition of human recombinant TSSK1 at 500 nM in presence of ATP by radiometric assay relative to control.

Experiment [5] deals with Epidermal growth factor receptor (Homo sapiens) (UniProt P00533). In words: Inhibition of human recombinant EGFR at 500 nM related to control ULK1.
Epidermal growth factor receptor (Homo sapiens), sequence (P00533 whole entry): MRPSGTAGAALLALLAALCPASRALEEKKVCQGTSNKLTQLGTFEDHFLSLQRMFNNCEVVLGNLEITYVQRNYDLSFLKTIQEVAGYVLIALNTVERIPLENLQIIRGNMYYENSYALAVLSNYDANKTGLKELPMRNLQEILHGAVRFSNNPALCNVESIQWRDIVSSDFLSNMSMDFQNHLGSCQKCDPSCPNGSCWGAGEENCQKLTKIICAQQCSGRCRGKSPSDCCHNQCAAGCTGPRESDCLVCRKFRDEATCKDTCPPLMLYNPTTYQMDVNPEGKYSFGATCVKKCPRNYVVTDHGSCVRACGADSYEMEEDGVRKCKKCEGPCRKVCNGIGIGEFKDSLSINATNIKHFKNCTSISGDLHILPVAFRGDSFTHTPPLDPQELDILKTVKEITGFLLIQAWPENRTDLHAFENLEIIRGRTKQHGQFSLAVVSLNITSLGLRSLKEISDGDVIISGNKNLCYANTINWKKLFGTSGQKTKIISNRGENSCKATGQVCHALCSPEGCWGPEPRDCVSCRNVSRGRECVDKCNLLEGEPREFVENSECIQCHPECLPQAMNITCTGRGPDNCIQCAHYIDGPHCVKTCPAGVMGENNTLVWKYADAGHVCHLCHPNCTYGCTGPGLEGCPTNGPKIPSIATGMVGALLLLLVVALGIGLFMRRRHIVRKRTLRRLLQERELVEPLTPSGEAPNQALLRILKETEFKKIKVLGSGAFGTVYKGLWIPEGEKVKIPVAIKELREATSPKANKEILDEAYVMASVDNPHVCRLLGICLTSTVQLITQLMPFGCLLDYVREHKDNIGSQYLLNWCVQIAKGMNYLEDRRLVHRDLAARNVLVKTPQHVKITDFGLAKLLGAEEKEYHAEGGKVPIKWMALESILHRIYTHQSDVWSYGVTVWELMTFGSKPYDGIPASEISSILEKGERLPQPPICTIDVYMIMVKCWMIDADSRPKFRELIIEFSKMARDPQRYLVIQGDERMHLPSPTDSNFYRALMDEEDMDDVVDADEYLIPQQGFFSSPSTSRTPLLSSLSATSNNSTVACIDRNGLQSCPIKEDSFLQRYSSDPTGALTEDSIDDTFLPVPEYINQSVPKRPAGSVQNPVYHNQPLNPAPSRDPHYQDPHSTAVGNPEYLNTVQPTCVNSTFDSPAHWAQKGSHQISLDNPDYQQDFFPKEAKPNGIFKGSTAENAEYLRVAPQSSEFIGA
Experiment [6] deals with MAP kinase-interacting serine/threonine-protein kinase 2 (Homo sapiens, UniProt Q9HBH9). As to the kind of experiment: Inhibition of human recombinant MNK2 at 500 nM in presence of ATP by radiometric assay relative to control.
MAP kinase-interacting serine/threonine-protein kinase 2, sequence (Q9HBH9 whole entry, looked up): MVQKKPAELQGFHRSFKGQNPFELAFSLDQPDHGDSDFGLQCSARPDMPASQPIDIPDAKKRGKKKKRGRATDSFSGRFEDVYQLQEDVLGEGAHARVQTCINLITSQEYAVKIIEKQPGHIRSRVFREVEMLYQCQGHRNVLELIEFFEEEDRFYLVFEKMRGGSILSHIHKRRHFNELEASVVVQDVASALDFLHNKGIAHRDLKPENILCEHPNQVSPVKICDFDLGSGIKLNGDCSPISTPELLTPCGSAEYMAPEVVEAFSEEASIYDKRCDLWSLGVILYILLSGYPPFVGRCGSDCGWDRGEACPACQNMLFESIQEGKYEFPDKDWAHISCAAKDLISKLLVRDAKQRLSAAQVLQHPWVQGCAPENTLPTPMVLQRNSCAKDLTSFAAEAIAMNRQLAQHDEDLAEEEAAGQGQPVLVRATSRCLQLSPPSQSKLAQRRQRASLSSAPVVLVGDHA
Experiment [7] has as its target 5'-AMP-activated protein kinase catalytic subunit alpha-2 (Homo sapiens) (UniProt P54646). In words: Inhibition of human recombinant AMPKa2 at 500 nM related to control ULK1. Summed up: as §1
Experiment [8] deals with Platelet-derived growth factor receptor alpha (Homo sapiens) (UniProt P16234). As to the kind of experiment: Inhibition of human recombinant PDGFRa at 500 nM related to control ULK1.
Platelet-derived growth factor receptor alpha (Homo sapiens), sequence (P16234 whole entry): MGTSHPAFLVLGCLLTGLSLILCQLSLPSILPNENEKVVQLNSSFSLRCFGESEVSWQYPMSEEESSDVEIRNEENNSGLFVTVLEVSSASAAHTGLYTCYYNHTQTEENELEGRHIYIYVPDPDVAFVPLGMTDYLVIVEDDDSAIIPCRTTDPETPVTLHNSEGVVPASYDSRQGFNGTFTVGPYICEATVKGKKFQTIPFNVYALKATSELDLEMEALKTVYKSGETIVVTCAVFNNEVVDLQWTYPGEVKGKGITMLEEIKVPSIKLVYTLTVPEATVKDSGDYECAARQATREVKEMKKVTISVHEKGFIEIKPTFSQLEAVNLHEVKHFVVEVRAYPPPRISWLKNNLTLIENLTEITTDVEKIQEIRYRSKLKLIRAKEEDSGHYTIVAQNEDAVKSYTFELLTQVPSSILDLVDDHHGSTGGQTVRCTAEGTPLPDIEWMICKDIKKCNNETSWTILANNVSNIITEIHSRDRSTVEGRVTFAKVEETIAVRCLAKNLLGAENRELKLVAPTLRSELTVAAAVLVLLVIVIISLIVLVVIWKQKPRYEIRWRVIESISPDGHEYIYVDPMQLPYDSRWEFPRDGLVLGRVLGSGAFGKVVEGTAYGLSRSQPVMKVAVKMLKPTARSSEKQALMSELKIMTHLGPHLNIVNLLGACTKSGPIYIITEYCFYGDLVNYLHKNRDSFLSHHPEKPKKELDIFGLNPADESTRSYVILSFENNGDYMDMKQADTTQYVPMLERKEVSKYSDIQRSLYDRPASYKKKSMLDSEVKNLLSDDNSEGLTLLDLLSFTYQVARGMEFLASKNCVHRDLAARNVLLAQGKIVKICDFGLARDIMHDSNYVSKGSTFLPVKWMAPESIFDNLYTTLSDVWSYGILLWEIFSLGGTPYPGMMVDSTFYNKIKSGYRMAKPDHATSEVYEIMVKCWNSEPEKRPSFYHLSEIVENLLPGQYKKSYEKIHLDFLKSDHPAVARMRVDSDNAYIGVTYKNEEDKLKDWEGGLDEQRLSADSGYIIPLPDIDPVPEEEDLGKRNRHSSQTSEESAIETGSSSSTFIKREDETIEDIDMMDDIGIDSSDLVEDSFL
In experiment [9] the target is Mitogen-activated protein kinase kinase kinase kinase 4 (Homo sapiens) (UniProt O95819). In words: Inhibition of human recombinant HGK at 15 nM in presence of ATP by radiometric assay relative to control.
Mitogen-activated protein kinase kinase kinase kinase 4 (Homo sapiens), sequence (O95819 2-1239 limits assumed): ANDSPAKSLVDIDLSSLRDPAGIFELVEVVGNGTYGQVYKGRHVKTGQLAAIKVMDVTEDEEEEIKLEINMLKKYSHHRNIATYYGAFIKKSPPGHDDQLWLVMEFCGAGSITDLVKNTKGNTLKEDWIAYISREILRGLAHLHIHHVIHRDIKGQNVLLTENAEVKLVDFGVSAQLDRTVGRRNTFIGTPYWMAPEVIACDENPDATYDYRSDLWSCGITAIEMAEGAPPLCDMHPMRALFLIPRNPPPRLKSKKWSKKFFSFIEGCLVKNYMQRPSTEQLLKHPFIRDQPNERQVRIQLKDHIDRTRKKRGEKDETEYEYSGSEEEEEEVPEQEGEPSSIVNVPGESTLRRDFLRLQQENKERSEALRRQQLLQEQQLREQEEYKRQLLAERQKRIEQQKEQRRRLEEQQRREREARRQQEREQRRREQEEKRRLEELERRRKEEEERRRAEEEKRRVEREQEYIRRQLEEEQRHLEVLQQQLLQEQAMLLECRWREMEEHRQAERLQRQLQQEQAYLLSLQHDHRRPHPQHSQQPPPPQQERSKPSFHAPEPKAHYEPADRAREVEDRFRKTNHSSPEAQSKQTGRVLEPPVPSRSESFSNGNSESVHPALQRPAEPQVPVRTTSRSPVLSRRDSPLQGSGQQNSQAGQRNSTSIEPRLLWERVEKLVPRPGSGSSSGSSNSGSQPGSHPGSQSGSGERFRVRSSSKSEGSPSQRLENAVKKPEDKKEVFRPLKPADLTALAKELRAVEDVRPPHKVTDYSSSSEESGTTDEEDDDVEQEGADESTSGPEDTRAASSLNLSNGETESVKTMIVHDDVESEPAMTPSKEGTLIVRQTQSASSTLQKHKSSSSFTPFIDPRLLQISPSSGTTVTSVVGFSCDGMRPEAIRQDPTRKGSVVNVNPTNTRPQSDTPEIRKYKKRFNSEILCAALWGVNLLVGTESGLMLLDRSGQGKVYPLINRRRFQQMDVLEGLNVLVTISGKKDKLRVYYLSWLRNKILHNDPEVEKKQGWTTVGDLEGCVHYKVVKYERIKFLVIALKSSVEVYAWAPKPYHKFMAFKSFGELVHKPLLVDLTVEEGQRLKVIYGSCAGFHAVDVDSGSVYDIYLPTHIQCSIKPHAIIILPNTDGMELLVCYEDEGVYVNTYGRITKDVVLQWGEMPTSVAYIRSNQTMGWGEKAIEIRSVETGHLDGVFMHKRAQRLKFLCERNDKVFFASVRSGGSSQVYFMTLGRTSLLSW
Experiment [10] addresses Calcium/calmodulin-dependent protein kinase type II subunit delta (Homo sapiens) (UniProt Q13557). As to the kind of experiment: Inhibition of human recombinant CaMK2d at 15 nM related to control ULK1.

5'-AMP-activated protein kinase catalytic subunit alpha-2 (Homo sapiens), sequence (P54646 whole entry, looked up): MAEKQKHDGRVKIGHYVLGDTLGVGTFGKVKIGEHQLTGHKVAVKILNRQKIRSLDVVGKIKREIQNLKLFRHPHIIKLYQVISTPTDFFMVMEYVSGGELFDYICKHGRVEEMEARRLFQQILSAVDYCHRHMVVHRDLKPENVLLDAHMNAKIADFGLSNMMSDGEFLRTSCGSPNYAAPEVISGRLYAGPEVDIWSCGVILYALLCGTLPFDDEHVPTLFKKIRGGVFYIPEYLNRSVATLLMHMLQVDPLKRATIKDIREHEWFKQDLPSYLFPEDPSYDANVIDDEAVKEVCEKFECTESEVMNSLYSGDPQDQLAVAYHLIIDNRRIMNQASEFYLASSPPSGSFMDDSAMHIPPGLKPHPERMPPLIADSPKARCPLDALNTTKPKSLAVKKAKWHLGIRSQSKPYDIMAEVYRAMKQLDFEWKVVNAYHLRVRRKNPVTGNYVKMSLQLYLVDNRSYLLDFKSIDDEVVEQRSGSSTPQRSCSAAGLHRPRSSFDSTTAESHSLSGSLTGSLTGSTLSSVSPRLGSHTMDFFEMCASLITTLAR
Activin receptor type-1-like (Homo sapiens), sequence (P37023 whole entry): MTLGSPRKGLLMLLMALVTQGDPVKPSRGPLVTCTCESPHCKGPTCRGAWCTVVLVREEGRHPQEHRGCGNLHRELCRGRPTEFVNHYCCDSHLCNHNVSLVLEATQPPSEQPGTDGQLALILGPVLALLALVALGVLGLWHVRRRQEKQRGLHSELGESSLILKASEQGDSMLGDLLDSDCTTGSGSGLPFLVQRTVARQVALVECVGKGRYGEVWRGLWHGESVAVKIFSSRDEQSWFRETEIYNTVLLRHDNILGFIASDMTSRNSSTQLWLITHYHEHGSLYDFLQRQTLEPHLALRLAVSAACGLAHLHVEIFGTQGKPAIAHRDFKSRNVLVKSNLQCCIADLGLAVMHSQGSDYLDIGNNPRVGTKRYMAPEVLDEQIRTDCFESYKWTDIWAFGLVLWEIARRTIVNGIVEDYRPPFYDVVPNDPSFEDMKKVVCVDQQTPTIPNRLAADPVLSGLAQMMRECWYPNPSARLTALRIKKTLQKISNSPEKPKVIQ

`O=C(N[C@@H](C1CC1)C(F)(F)F)c1cc(-c2cnn3cc(-c4ccc(F)cc4)cnc23)cs1`: the inhibition in [1] stood at 15%. Moreover, the fold change (FC) in experiment [2] worked out at 0.
Consider `CNC(=O)c1ccccc1Oc1nc(Nc2cc(OC)c(OC)c(OC)c2)ncc1Br`, for which the inhibition came out at 0% in experiment [3], 0% in experiment [4] and 2% in experiment [6]. The fold change (FC) in [5] worked out at 0.04; in experiment [7] it was 0.77; in [8], 0.
With `CC(C)[C@H](NC(=O)c1cc(-c2cnn3cc(-c4ccc(OCCN5CCCCC5)cc4)cnc23)cs1)C(F)(F)F`, the inhibition in experiment [9] was 0%. Besides, the fold change (FC) in experiment [10] amounted to 0.23.

For the origin of these results see ChEMBL document CHEMBL5653631, “A Potent and Selective ULK1 Inhibitor Suppresses Autophagy and Sensitizes Cancer Cells to Nutrient Stress” (iScience, 2018).
